In experiment [1] the test system is Candida albicans. As to the kind of experiment: Antifungal activity against Candida albicans ATCC 10231 assessed as growth inhibition at 1 mg/mL after 48 hrs by agar-cup diffusion method. It counts as functional. Particulars: ATCC 10231, 48 h, read-out: DIZ. In a few lines: (§1)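 Agar-cup diffusion: 1 mL of 6 h broth culture seeded per 100 mL molten sterile agar at 45 °C and poured into plates. 8 mm cups cut, each filled with 0.1 mL of 1 mg/mL test solution. Incubated 37 °C for 24 h, 48 h for C. albicans. DMSO control per organism. Inhibition zone diameter in mm, mean of three measurements.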

The subject of experiment [2] is Escherichia coli. Kind of experiment: Antibacterial activity against Escherichia coli ATCC 25922 assessed as growth inhibition at 1 mg/mL after 24 hrs by agar-cup diffusion method. It counts as functional. The conditions noted are these: ATCC 25922, 24 h, read-out: DIZ. In a few lines:
as §1

For experiment [3], the system named is Bacillus spizizenii. Kind of experiment: Antibacterial activity against Bacillus subtilis ATCC 6633 assessed as growth inhibition at 1 mg/mL after 24 hrs by agar-cup diffusion method. It counts as functional. The conditions noted are these: ATCC 6633, 24 h, read-out: DIZ. Summed up: as §1
The subject of another experiment is Aspergillus niger. As to the kind of experiment: Antifungal activity against Aspergillus niger assessed as growth inhibition at 1 mg/mL after 24 hrs by agar-cup diffusion method. Format: functional, organism-based. In a few lines: as §1
Experiment [4] deals with Candida albicans. As to the kind of experiment: Fungicidal activity against Candida albicans ATCC 10231 after 18 hrs. The conditions noted are these: ATCC 10231, 18 h. It counts as functional. Summed up:
(§2)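 Continuation of the broth-dilution MIC test. A loopful from each tube without visible growth spread on a quarter of a Mueller-Hinton agar plate and incubated 18 h. Lowest concentration giving no growth on subculture taken as the MBC.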

In experiment [5] the test system is Candida albicans. Kind of experiment: Antifungal activity against Candida albicans ATCC 10231 assessed as growth inhibition after 48 hrs by two-fold serial dilution assay. It counts as functional. The conditions noted are these: ATCC 10231, 48 h. In a few lines: (§3)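 Twofold serial broth dilution run on compounds giving inhibition zones of 13 mm or more. Organisms pre-grown in suitable broth at 37 °C, 24 h for bacteria and 48 h for fungi. Dilution series 200, 100, 50, 25, 12.5, 6.25. Each 5 mL tube inoculated with 0.1 mL and incubated 37 °C for 48 h. Tubes scored for presence or absence of growth.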

In experiment [6] the test system is Pseudomonas aeruginosa. Kind of experiment: Bactericidal activity against Pseudomonas aeruginosa ATCC 27853 after 18 hrs. It counts as functional. Particulars: ATCC 27853, 18 h. In a few lines: as §2
For experiment [7], the system named is Pseudomonas aeruginosa. Kind of experiment: Antibacterial activity against Pseudomonas aeruginosa ATCC 27853 assessed as growth inhibition after 48 hrs by two-fold serial dilution assay. Format: functional. Particulars: ATCC 27853, 48 h. In a few lines:
as §3

Experiment [8] concerns Escherichia coli. Kind of experiment: Bactericidal activity against Escherichia coli ATCC 25922 after 18 hrs. Format: functional. The conditions noted are these: ATCC 25922, 18 h. In a few lines:
as §2

Experiment [9] has as its system Escherichia coli. Kind of experiment: Antibacterial activity against Escherichia coli ATCC 25922 assessed as growth inhibition after 48 hrs by two-fold serial dilution assay. Format: functional. Particulars: ATCC 25922, 48 h. In a few lines: as §3
For experiment [10], the system named is Bacillus spizizenii. Kind of experiment: Bactericidal activity against Bacillus subtilis ATCC 6633 after 18 hrs. It counts as functional. The conditions noted are these: ATCC 6633, 18 h. In a few lines: as §2
The test system of experiment [11] is Bacillus spizizenii. As to the kind of experiment: Antibacterial activity against Bacillus subtilis ATCC 6633 assessed as growth inhibition after 48 hrs by two-fold serial dilution assay. The conditions noted are these: ATCC 6633, 48 h. It counts as functional. In a few lines:
as §3

Experiment [12] deals with Staphylococcus aureus. Kind of experiment: Bactericidal activity against Staphylococcus aureus ATCC 6538 after 18 hrs. It counts as functional. Particulars: ATCC 6538, 18 h. In a few lines:
as §2

The subject of experiment [13] is Staphylococcus aureus. Kind of experiment: Antibacterial activity against Staphylococcus aureus ATCC 6538 assessed as growth inhibition after 48 hrs by two-fold serial dilution assay. Format: functional. The conditions noted are these: ATCC 6538, 48 h. In a few lines: as §3
Experiment [14] concerns Staphylococcus aureus. Kind of experiment: Antibacterial activity against Staphylococcus aureus ATCC 6538 assessed as growth inhibition at 1 mg/mL after 24 hrs by agar-cup diffusion method. Format: functional. Particulars: ATCC 6538, 24 h, read-out: DIZ. Summed up: as §1
For experiment [15], the system named is Pseudomonas aeruginosa. As to the kind of experiment: Antibacterial activity against Pseudomonas aeruginosa ATCC 27853 assessed as growth inhibition at 1 mg/mL after 24 hrs by agar-cup diffusion method. It counts as functional. The conditions noted are these: ATCC 27853, 24 h, read-out: DIZ. In a few lines: as §1

Values after ≈ are worked out from the molar mass of the structure shown. Active and inactive are the calls of the source. Some results are limits rather than exact numbers.

Consider `Cc1ccc(NC(=S)Nc2nc(C)c(C(=O)NN)s2)cc1`, for which the zone of inhibition at 1000 µg/mL in the experiment on Candida albicans [1], in the experiment on Escherichia coli [2], with Bacillus spizizenii [3], in the experiment with Staphylococcus aureus [14] and in the experiment on Pseudomonas aeruginosa [15] was more than 13 mm in each case. Besides, the “growth inhibition (GI)” value with Aspergillus niger is “inactive”. The MFC in the experiment on Candida albicans [4] was determined as 100 µg/mL (≈ 311 µM). The MIC in the experiment with Candida albicans [5] came out at 100 µg/mL (≈ 311 µM); in the experiment on Pseudomonas aeruginosa [7] it was 50 µg/mL (≈ 156 µM); in the experiment with Escherichia coli [9] it was 100 µg/mL (≈ 311 µM); in the experiment on Bacillus spizizenii [11], 50 µg/mL (≈ 156 µM); in the experiment with Staphylococcus aureus [13] it was 25 µg/mL (≈ 77.8 µM). Further, the MBC against Pseudomonas aeruginosa [6] turned out to be 100 µg/mL (≈ 311 µM); against Escherichia coli [8], 100 µg/mL (≈ 311 µM); in the experiment with Bacillus spizizenii [10] it was 50 µg/mL (≈ 156 µM); against Staphylococcus aureus [12], 25 µg/mL (≈ 77.8 µM).

What is called MFC is the smallest concentration meeting the test's criterion for killing the fungus. Lower therefore signals greater fungicidal potency. Broadly, the MIC is the lowest concentration found to suppress growth. Broadly, the MBC is the lowest tested concentration that kills the bacteria rather than only halting them. A low value points to greater bactericidal potency.

(Values after ChEMBL document CHEMBL3124924, “Bifunctional ethyl 2-amino-4-methylthiazole-5-carboxylate derivatives: synthesis and in vitro biological evaluation as antimicrobial and anticancer agents” (2014).)
